The values that follow come from ChEMBL document CHEMBL1128398, “Structure-activity relationship of alpha-galactosylceramides against B16-bearing mice” (1995).

For assay [1], the system named is B16. Briefly: Tumor Growth Inhibitory effect (TGIR) on mice subcutaneously inoculated with B16 cells (chemotherapeutic agent, mitomycin C (MMC)). It counts as functional, Mus musculus. Also noted: concentration or dose not given beside the values. The method in brief:
(§1)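 Groups of six female BDF1 mice received B16 melanoma (1 × 10^6 cells/mouse) s.c. on day 0. AGL analogues were given i.v. at 100 μg/kg on days 1, 5 and 9, and MMC at 5 mg/kg i.p. on day 1; controls were untreated. Tumor volume (length × width × height/2, by callipers) was read on days 8, 12, 16 and 20. TGIR = [1 − mean test volume/mean control volume] × 100, and the maximum value is reported.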

Assay [2] has as its system B16. The experiment in a line: Tumor Growth Inhibitory effect (TGIR) on mice subcutaneously inoculated with B16 cells (compound alone (single)). The assay is classed as functional, Mus musculus. Also noted: concentration or dose not given beside the values. A digest of the protocol: as §1
Assay [3] has as its system B16. The experiment in a line: Tumor Growth Inhibitory effect (TGIR) on mice subcutaneously inoculated with B16 cells (compound plus MMC). It counts as functional, Mus musculus. Also noted: concentration or dose not given beside the values. A digest of the protocol:
as §1

Assay [4] is filed under the species Mus musculus. The experiment in a line: Lymphocyte Proliferation Stimulatory effect was tested on mouse spleen cells and evaluated for at 6 h [3H]TdR (tritium-thymidine) pulse and uptake into cells at 1 ng/mL. It counts as functional. The method in brief: (§2)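 BALB/c spleen cells (2 × 10^5 cells/well, no stimulator cells) were cultured in 10% FCS RPMI 1640 with compound at 37 °C in 5% CO2 for 2–3 days. A 6 h [3H]TdR pulse followed, and uptake was counted by liquid scintillation. Run in triplicate.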

The species named for assay [5] is Mus musculus. Briefly: Lymphocyte Proliferation Stimulatory effect was tested on mouse spleen cells and evaluated for at 6 h [3H]TdR (tritium-thymidine) pulse and uptake into cells at 10 ng/mL. It counts as functional. A digest of the protocol:
as §2

For assay [6], the species on record is Mus musculus. Briefly: Lymphocyte Proliferation Stimulatory effect was tested on mouse spleen cells and evaluated for at 6 h [3H]TdR (tritium-thymidine) pulse and uptake into cells at 100 ng/mL. It counts as functional. The method in brief:
as §2

The species entered for assay [7] is Homo sapiens. The experiment in a line: Lymphocyte Proliferation Stimulatory effect on human umbilical cord blood at 100 ng/mL and measured for [3H]TdR (tritium-thymidine) uptake (percent of control). It counts as functional. A digest of the protocol: (§3)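 Mononuclear cells were isolated from human peripheral blood or umbilical cord blood and plated at 1 × 10^5 cells/well in RPMI 1640 with 10% autologous plasma, with compound. After 4 days of incubation, a 6 h [3H]TdR pulse was given and uptake was counted by scintillation. Run in triplicate.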

Assay [8] is filed under the species Homo sapiens. Briefly: Lymphocyte Proliferation Stimulatory effect on human umbilical cord blood at 1 ng/mL and measured for [3H]TdR (tritium-thymidine) uptake (percent of control). The assay is classed as functional. A digest of the protocol: as §3
The species named for assay [9] is Homo sapiens. Briefly: Lymphocyte Proliferation Stimulatory effect on human umbilical cord blood at 10 ng/mL and measured for [3H]TdR (tritium-thymidine) uptake (percent of control). It counts as functional. The method in brief:
as §3

For the compound `CCCCCCCCCCCCCCCCCC(=O)N[C@@H](CO[C@H]1O[C@@H](CO)[C@H](O)[C@H](O)[C@@H]1O)[C@H](O)CCCCCCCCCCCCCCC`, the “Tumor growth inhibition ratio (max TGIR)” value in the assay on B16 [1] is on record as 64.1%. The Control in the assay on B16 [2] was 78.1%; with B16 [3] it was 80.3%; in the assay filed under Mus musculus [4] it was 155%; in the assay listed under Mus musculus [5], 383%; in the assay listed under Mus musculus [6], 645%.
Regarding `CCCCCCCCCCCCCCC[C@@H](O)[C@H](CO[C@H]1O[C@@H](CO)[C@H](O)[C@H](O)[C@@H]1O)NC(=O)CCCCCCCCCCCCC`, in the assay with B16 [1], the “Tumor growth inhibition ratio (max TGIR)” value is recorded as 64.1%. Besides, the Control in the assay on B16 [2] was 54.2%; in the assay on B16 [3] it was 84.4%; in the assay listed under Mus musculus [4], 249%; in the assay filed under Mus musculus [5], 1010%; in the assay filed under Mus musculus [6] it was 1664%.
Regarding `CCCCCCCCCCCCCCCCCCCCCCCC(=O)N[C@H](CCCCCCCCCCCCCCCC)CO[C@H]1O[C@@H](CO)[C@H](O)[C@H](O)[C@@H]1O`, in the assay on B16 [1], the “Tumor growth inhibition ratio (max TGIR)” value was 80%. Besides, the Control with B16 [2] was found to be 40.7%; in the assay on B16 [3], 91.4%; in the assay filed under Mus musculus [4], 90%; in the assay filed under Mus musculus [5], 100%; in the assay listed under Mus musculus [6], 147%.
`CCCCCCCCCCCCCCCCCCCCCCCC(=O)N[C@@H](CO[C@H]1O[C@@H](CO)[C@H](O)[C@H](O)[C@@H]1O)[C@H](O)CCCCCCCCCCCCCCC`: in the assay with B16 [1], the “Tumor growth inhibition ratio (max TGIR)” value came to 64%. The Control was determined as 68.9% in the assay on B16 [2]; 99.1% with B16 [3]; 1115% in the assay filed under Mus musculus [4]; 1432% in the assay filed under Mus musculus [5]; 1494% in the assay filed under Mus musculus [6].
Regarding `CCCCCCCCCCCCCCCCCCCCCC[C@@H](O)C(=O)N[C@@H](CO[C@H]1O[C@@H](CO)[C@H](O)[C@H](O)[C@@H]1O)[C@H](O)[C@H](O)CCCCCCCCCCC`, the “Tumor growth inhibition ratio (max TGIR)” value in the assay with B16 [1] was determined as 46.5%. Further, the Control with B16 [2] amounted to 94.1%; with B16 [3], 77.4%; in the assay filed under Mus musculus [4] it was 330%; in the assay listed under Mus musculus [5], 676%; in the assay listed under Mus musculus [6], 838%.
For the compound `CCCCCCCCCCCCCCCCCCCCCC[C@@H](O)C(=O)N[C@@H](CO[C@H]1O[C@@H](CO)[C@H](O)[C@H](O)[C@@H]1O)[C@H](O)[C@H](O)CCCCCCCCCCCCCC`, the “Tumor growth inhibition ratio (max TGIR)” value in the assay with B16 [1] is 64%. The Control in the assay on B16 [2] worked out at 57.9%; with B16 [3], 91.9%; in the assay filed under Mus musculus [4], 1060%; in the assay filed under Mus musculus [5], 1405%; in the assay listed under Mus musculus [6] it was 1552%.
Consider `CCCCCCCCCCCCCCCCCCCCCC[C@@H](O)C(=O)N[C@@H](CO[C@H]1O[C@@H](CO)[C@H](O)[C@H](O)[C@@H]1O)[C@H](O)[C@H](O)CCCCCCC`, for which, in the assay on B16 [1], the “Tumor growth inhibition ratio (max TGIR)” value was determined as 46.5%. Besides, the Control with B16 [2] was found to be 46.2%; in the assay on B16 [3], 85.1%; in the assay filed under Mus musculus [4] it was 196%; in the assay filed under Mus musculus [5], 541%; in the assay listed under Mus musculus [6], 936%.
On to `CCCCCCCCCCCCCCCCCCCCCCCC[C@@H](O)C(=O)N[C@@H](CO[C@H]1O[C@@H](CO)[C@H](O)[C@H](O)[C@@H]1O)[C@H](O)[C@H](O)CCCCCCCCCCCCCCCC`, for which, in the assay on B16 [1], the “Tumor growth inhibition ratio (max TGIR)” value was determined as 87.3%. Also, the Control in the assay with B16 [2] came out at 92.8%; with B16 [3] it was 94.3%; in the assay filed under Mus musculus [4], 153%; in the assay filed under Mus musculus [5] it was 482%; in the assay listed under Mus musculus [6], 481%.
With `CCCCCCCCCCCCCCCCCCCCCCCC[C@@H](O)C(=O)N[C@@H](CO[C@H]1O[C@@H](CO)[C@H](O)[C@H](O)[C@@H]1O)[C@H](O)CCCCCCCCCCCCCCC`, the values for the Control in the assay filed under Homo sapiens [7], in the assay listed under Homo sapiens [8] and in the assay listed under Homo sapiens [9] were 362%, 210% and 238%, respectively.
Consider `CCCCCCCCCCCCCCCCCCCCCC(=O)N[C@@H](CO[C@H]1O[C@@H](CO)[C@H](O)[C@H](O)[C@@H]1O)[C@H](O)CCCCCCCCCCCCCCC`, for which the “Tumor growth inhibition ratio (max TGIR)” value in the assay on B16 [1] was 39.4%. The Control is 56.9% in the assay on B16 [2]; 85% with B16 [3]; 378% in the assay listed under Mus musculus [4]; 992% in the assay listed under Mus musculus [5]; 875% in the assay listed under Mus musculus [6].
For `CCCCCCCCCCCCCCCCCCCC(=O)N[C@@H](CO[C@H]1O[C@@H](CO)[C@H](O)[C@H](O)[C@@H]1O)[C@H](O)CCCCCCCCCCCCCCC`, the “Tumor growth inhibition ratio (max TGIR)” value in the assay with B16 [1] is reported as 39.4%. Further, the Control was found to be 53.1% in the assay with B16 [2]; 90.4% in the assay with B16 [3]; 177% in the assay filed under Mus musculus [4]; 791% in the assay filed under Mus musculus [5]; 1009% in the assay listed under Mus musculus [6].
In the case of `CCCCCCCCCCCCCCCCCCCCCC[C@@H](O)C(=O)N[C@@H](CO[C@H]1O[C@@H](CO)[C@H](O)[C@H](O)[C@@H]1O)[C@H](O)CCCCCCCCCCCCCCC`, in the assay with B16 [1], the “Tumor growth inhibition ratio (max TGIR)” value worked out at 70.7%. For the same compound, the Control is listed as 81.3% in the assay with B16 [2]; 98.5% with B16 [3]; 397% in the assay filed under Mus musculus [4]; 898% in the assay listed under Mus musculus [5]; 872% in the assay listed under Mus musculus [6].
With `CCCCCCCCCCCCCCCCCCCCCCCC(=O)N[C@@H](CO[C@H]1O[C@@H](CO)[C@H](O)[C@H](O)[C@@H]1O)[C@H](O)[C@H](O)CCCCCCCCCCCCCC`, in the assay on B16 [1], the “Tumor growth inhibition ratio (max TGIR)” value came to 64.8%. For the same compound, the Control in the assay on B16 [2] is given as 65%; with B16 [3] it was 90.8%; in the assay listed under Mus musculus [4], 198%; in the assay filed under Mus musculus [5], 642%; in the assay listed under Mus musculus [6], 790%.
As for `CCCCCCCCCCCCCCCCCCCCCCCC[C@@H](O)C(=O)N[C@@H](CO[C@H]1O[C@@H](CO)[C@H](O)[C@H](O)[C@@H]1O)[C@H](O)[C@H](O)CCCCCCCCCCCCCCC`, the “Tumor growth inhibition ratio (max TGIR)” value with B16 [1] was found to be 87.3%. Moreover, the Control with B16 [2] was found to be 72.3%; with B16 [3] it was 97.1%; in the assay filed under Mus musculus [4], 221%; in the assay listed under Mus musculus [5], 488%; in the assay filed under Mus musculus [6], 673%.
With `CCCCCCCCCCCCCCCCCCCCCC[C@@H](O)C(=O)N[C@@H](CO[C@H]1O[C@@H](CO)[C@H](O)[C@H](O)[C@@H]1O)[C@H](O)[C@H](O)CCCCCCCCCCCCC`, the “Tumor growth inhibition ratio (max TGIR)” value in the assay with B16 [1] was 61.5%. The Control is 82.4% in the assay on B16 [2]; 90.6% with B16 [3]; 520% in the assay listed under Mus musculus [4]; 1491% in the assay filed under Mus musculus [5]; 1202% in the assay listed under Mus musculus [6].
